This note sets out measurements from paper PMC9520214 (Heliyon, 2022).

Common to all, as to format: biochemical
In one assay the target is AChE (Electrophorus electricus, UniProt O42275). Briefly: biochemical.
The target in a further assay is hCA II (Homo sapiens, UniProt P00918). The assay is described as follows: hCA II esterase activity inhibition assay. The gist of the method:
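hCA II purified from expired human erythrocytes by Sepharose-4B-L-tyrosine-sulfanilamide affinity chromatography; purity checked by SDS-PAGE; protein quantified against a bovine serum albumin standard. Esterase activity followed spectrophotometrically as p-nitrophenylacetate hydrolysis to p-nitrophenolate, absorbance change at 348 nm over 3 min at 25 °C. Inhibitor and substrate concentrations varied; IC50 and Ki derived, inhibition type from Lineweaver-Burk plots.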

Another assay concerns the target hCA I (Homo sapiens, UniProt P00915). The assay is described as follows: hCA I esterase activity inhibition assay. The note with it: for fold increase of hCA I inhibition relative to complex 2: ratio of Ki values, versus complex 2.
Setting [1] is: read-out: Ki hCA II, Lineweaver-Burk, hCA II from human erythrocytes.
[2] abbreviates: read-out: Ki hCA I, Lineweaver-Burk, hCA I from human erythrocytes.

“And” between values parts separate entries of the source, which are not always exact repeats. Identical values can stand only once. Like-named read-outs stand apart in the source and are kept apart here.

Chain of hCA I (P00915 whole entry): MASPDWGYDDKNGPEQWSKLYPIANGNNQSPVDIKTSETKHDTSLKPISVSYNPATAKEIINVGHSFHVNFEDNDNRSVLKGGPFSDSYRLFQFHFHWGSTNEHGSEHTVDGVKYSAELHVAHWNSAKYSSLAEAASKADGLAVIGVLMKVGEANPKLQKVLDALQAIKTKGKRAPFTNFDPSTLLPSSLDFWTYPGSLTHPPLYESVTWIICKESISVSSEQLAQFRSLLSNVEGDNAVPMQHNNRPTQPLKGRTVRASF
Chain of AChE (O42275 24-633): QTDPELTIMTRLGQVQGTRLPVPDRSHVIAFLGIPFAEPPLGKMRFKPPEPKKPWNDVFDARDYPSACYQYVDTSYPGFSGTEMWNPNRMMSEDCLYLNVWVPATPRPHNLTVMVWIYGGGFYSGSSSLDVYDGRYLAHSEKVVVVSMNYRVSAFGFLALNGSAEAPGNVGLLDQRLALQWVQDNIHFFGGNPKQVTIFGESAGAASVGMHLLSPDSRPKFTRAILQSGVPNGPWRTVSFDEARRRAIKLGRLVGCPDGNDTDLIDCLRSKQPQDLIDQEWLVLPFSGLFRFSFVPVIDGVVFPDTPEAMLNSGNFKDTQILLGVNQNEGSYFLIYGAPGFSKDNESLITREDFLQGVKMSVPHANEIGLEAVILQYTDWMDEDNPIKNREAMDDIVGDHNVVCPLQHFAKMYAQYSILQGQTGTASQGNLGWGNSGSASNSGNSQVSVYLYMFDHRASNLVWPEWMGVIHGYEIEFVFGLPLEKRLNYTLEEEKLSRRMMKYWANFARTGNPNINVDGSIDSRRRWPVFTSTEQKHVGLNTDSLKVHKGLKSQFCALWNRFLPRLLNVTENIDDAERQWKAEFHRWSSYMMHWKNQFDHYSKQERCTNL

For `c1ccc(Cn2c[n+](Cc3ccccc3)c3ccccc32)cc1` [Compound 1, 1,3-dibenzylbenzimidazolium chloride], the IC50 at AChE stood at 86.6 nM; against hCA II, 69.3 nM; at hCA I it was 116 nM. Further, the Ki at AChE was 64 nM and 64.1 nM; on hCA II it was 49.3 ± 6.5 nM; on hCA I it was 68.5 ± 11.5 nM.

With “dibromo[1,3-dibenzylbenzimidazol-2-ylidene]-2-aminopyridinepalladium(II) [Complex 4]”, the Ki at hCA II (setting [1]) amounted to 19.7 ± 1.9 nM; at hCA I (setting [2]), 18.1 ± 3 nM. Further, at hCA I, the “fold increase of hCA I inhibition relative to complex 2” value came out at 2.83 fold.

With “dibromo[1,3-dibenzylbenzimidazol-2-ylidene]-3-chloropyridinepalladium(II) [Complex 3]”, the figures for the Ki on hCA II (setting [1]) and at hCA I (setting [2]) were 7.7 ± 0.6 nM and 10 ± 1.4 nM, respectively. On hCA I, the “fold increase of hCA I inhibition relative to complex 2” value is listed as 2.83 fold.

Take “dibromo[1,3-dibenzylbenzimidazol-2-ylidene]morpholinepalladium(II) [Complex 6]”: the Ki at hCA II (setting [1]) is 12 nM and 12.1 nM; on hCA I (setting [2]), 16.9 ± 0.3 nM.

Take “dibromo[1,3-dibenzylbenzimidazol-2-ylidene]pyridinepalladium(II) [Complex 2]”: at AChE, the “fold more effective AChE inhibition than donepezil” value is on record as 1.49 fold and the “fold more effective AChE inhibition than tacrine” value is 1.76 fold. Further, the Ki at hCA II (setting [1]) came out at 8.3 ± 1.8 nM. On hCA I (setting [2]), the Ki was 28.4 ± 1.2 nM.

For “dibromo[1,3-dibenzylbenzimidazol-2-ylidene]triphenylphosphine palladium(II) [Complex 5]”, the Ki at AChE (read-out: Ki AChE, Lineweaver-Burk, AChE from Electrophorus electricus) was 23.1 ± 2.6 nM; on hCA II (setting [1]), 15 nM and 15.3 nM; on hCA I (setting [2]), 40.3 ± 2 nM.

One may read the IC50 as the concentration at which inhibition is half-maximal. A word on the Ki: it is the equilibrium dissociation constant of an inhibitor or competing ligand from its target.
